ROMK mod: modulates human ROMK potassium channel activity. P48048. Tet-inducible ROMK, thallium flux fluorescence; actives lie on both sides. 130,000 tested, 2% active. B-score at 10 µM;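 active = signal ratio slope over the read window, or its plate-corrected B-score, at least 3 SD from the plate mean, either direction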;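 also: B-score of the F/F0 ratio slope over 7 to 12 s after thallium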
Target sequence (P48048 whole entry, looked up): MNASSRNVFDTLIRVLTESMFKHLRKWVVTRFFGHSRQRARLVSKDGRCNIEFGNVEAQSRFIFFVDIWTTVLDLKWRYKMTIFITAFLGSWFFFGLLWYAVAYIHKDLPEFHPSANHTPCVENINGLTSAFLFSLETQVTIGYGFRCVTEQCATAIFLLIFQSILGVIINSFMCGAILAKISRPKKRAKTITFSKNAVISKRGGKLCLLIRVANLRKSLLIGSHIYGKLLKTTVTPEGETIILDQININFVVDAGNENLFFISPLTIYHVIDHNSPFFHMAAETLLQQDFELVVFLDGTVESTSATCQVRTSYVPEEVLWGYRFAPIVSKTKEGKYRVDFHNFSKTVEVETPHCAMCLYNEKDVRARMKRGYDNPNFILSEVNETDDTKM
Pf gamet viab: P. falciparum stage V gametocyte viability inhibition; P. falciparum stage V gametocytes, ATP luminescence, 24 h; inhibition, % at 10.9 µM; 150,000 tested, 0.065% active; AID 743093;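 active = inhibition above the mean plus 3 SD of compounds within the control limits, set per campaign, cut at about 38% in these data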;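 also: 0% = DMSO wells and 100% = medium only without gametocytes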
Biofilm kill mix: mixture kills Candida albicans biofilm cells | C. albicans biofilm persisters + clotrimazole, fluorescence viability; primary screen in compound mixtures of four per well | inhibition, % at 7.6 µM | 120,000 tested, 0.02% active | AID 1242;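 active = inhibition above 30.3% in the primary screen of four-compound pools, then above 30% when the compound was retested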;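 also: compounds exposed to preformed 24 h biofilms for 48 h; 0% = untreated biofilm control and 100% = clotrimazole plus chlorhexidine kill blank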
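Probe or stimulus – Clotrimazole 50 µg/mL co-treatment · System – C. albicans biofilms · Schedule – 24 h biofilm formation, then 48 h compound exposure, 37 °C · Evaluation – percent inhibition of biofilm viability · Technique – 2-h Alamar Blue fluorescence, 535/590 nm excitation/emission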
ROMK retest: retested hit modulating human ROMK potassium channel; ROMK thallium flux, fluorescence ratio; stronger effect = lower value; 3,000 tested, 54% active; shares compounds with ROMK mod; AID 1917; normalized thallium flux (F/F0 slope) at 10 µM;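 active = Flux at 10 µM at least 3 SD below or above vehicle control mean in one or both replicates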
Active calls of the source: *; ? = inconclusive; · = not tested or not shown. Shown is part of a subset that was picked to be rich in hits.

SMILES | ROMK mod | Pf gamet viab | Biofilm kill mix | ROMK retest
Fc1ccc(-c2csc(=S)[nH]2)cc1 | 1.8 | 6 | -6 | ·
CCCNC(=O)c1nnsc1S(=O)(=O)c1ccc(Cl)cc1 | -4.9* | -2 | 34* | 0.047*
Clc1ccc(-c2c[n+](Cc3cccc(Cl)c3)c3n2CCC3)cc1 | -0.97 | · | 8 | ·
Cc1cc(F)ccc1NCC(=O)Nc1ccc(Br)cc1C | · | 1 | 18 | ·
CC(C)NC(=O)c1ccc(N(Cc2ccccc2)S(C)(=O)=O)cc1 | · | -4 | · | ·
CCOC(=O)c1sc2nc(COC(=O)c3c(F)cccc3F)[nH]c(=O)c2c1C | -2.4* | 0 | 23 | 0.09
O=C(Cc1cn(Cc2cccc(Cl)c2)c2ccccc12)N1CCCC1 | -3.2* | 6 | -3 | 0.059*
COc1cc(CNc2ccc(N3CCCC3)cc2)cc(Cl)c1OC | 4* | 5 | -7 | 0.074
COc1ccc(S(=O)(=O)N(C)C[C@H]2Oc3ccc(NS(=O)(=O)c4cccs4)cc3C(=O)N([C@H](C)CO)C[C@@H]2C)cc1 | · | -31 | · | ·
CCCCCCCCCn1c2c(c(=N)c3c1CCC3)CCCC2 | -3.4* | · | 8 | 0.038*
CCOCCCNC(=S)N(CCCN(C)C)Cc1cc2cc3c(cc2[nH]c1=O)OCCO3 | · | 19 | · | ·
CCOC(=O)N1CCN(C(=O)CSCC(=O)Nc2nc(-c3cccs3)cs2)CC1 | -1.9 | 0 | 17 | ·
O=C(Cc1ccc([N+](=O)[O-])cc1)NCc1ccc2c(c1)OCO2 | · | -36 | 5 | ·
CCOc1ccc(/C(C)=N/N2C(=O)C(CC(=O)Nc3ccc(OC)cc3[N+](=O)[O-])SC2=Nc2cccc(C)c2C)cc1 (centres undefined) | -0.029 | · | 16 | ·
Cc1cc(C)n(-c2nc(NCCCN(C)C)c3c4c(sc3n2)CCCC4)n1 | -2.8 | -64 | 0 | ·
NC(=O)C[C@H](N)c1cn([C@@H](CC(N)=O)C(=O)N2CCNCC2)nn1 | · | 10 | · | ·
CCOC(=O)C1CCCN(S(=O)(=O)c2cc(OCC(=O)NC3CCCCC3)c(C)cc2Cl)C1 (centres undefined) | -1.5 | -17 | · | ·
Cc1nc2ccc(NC(=O)c3cccc(S(=O)(=O)N(C)c4ccccc4)c3)cc2s1 | -1.4 | · | 13 | ·
N#Cc1sc2nc(-c3ccccc3)cc(C(F)(F)F)c2c1N | -4.4* | · | 9 | 0.063*
Cn1c(=O)c2c(nc(Sc3ncnn3CC(=O)N3CCOCC3)n2C)n(C)c1=O | 1.4 | 7 | 16 | ·
COCCNC(=O)CN1C(=O)COc2ccc(Cl)cc21 | 1.7 | · | 6 | 0.079
O=C(COC(=O)c1nc(Cl)ccc1Cl)Nc1ccc2c(c1)OCO2 | -1.7* | -14 | 11 | 0.08
O=C1CC(/C=C/c2ccc(Cl)cc2)=Nc2ccccc2N1 | -3.4* | -16 | 7 | 0.059*
COc1ccc(S(=O)(=O)NC2CC2)cc1Cl | · | -9 | · | ·
Fc1cccc(-c2oncc2-c2nnnn2-c2ccc(Cl)cc2)c1 | -7.4* | · | 14 | 0.073
SMILES | ROMK mod | Pf gamet viab | Biofilm kill mix | ROMK retest
C/C(=N/NC(=O)CN1CCN(Cc2ccccc2Cl)CC1)c1cccnc1 | 1.1 | 6 | 23 | ·
CCOc1ccccc1NS(=O)(=O)c1ccc2oc(=O)ccc2c1 | · | 0 | · | ·
O=C(C[n+]1ccccc1)NNc1ccccc1 | · | 29 | · | ·
CC(C)N1CCN(Cc2cccn2-c2ccccn2)CC1CCO (centres undefined) | 1 | · | 9 | ·
Cc1cc(C)n(-c2nc(NCCN(C)C)c3c4c(sc3n2)CCCC4)n1 | · | -55 | 26 | ?
COCCN=c1scc(-c2ccco2)n1/N=C/c1ccc(O)c(O)c1O | 3.2* | -23 | -9 | 0.079
COC(=O)/C(=C\c1ccc(O)cc1)c1nc2ccccc2[nH]1 | -1 | 7 | 15 | ·
Nc1nn(-c2ccccc2)c(N)c1N=Nc1ccccc1 | 3.1* | · | 6 | 0.086
O=C1c2ccccc2-c2onc3ccc(N4CCCC4)c1c23 | -5.6* | 12 | 11 | 0.06*
COc1ccc(/C=C(/Sc2nnc(-c3ccc(Cl)cc3)o2)C(=O)O)cc1 | 0.48 | -13 | 15 | ·
CCS(=O)(=O)N1CCC(C(=O)Nc2ccc(C(C)=O)cc2)CC1 | · | 21 | · | ·
N=c1n(CCN2CCCCC2)c2ccccc2n1CC(O)c1ccc(Cl)c(Cl)c1 (centres undefined) | -4.5* | · | · | 0.046*
Cc1cc(C(=O)CSc2nnnn2-c2ccc(O)cc2)c(C)n1Cc1ccc2c(c1)OCO2 | · | · | · | ?
Cc1cc(Br)cn2cc(C(=O)O)nc12 | -0.34 | -15 | 13 | ·
O=c1c(/C=N/Nc2ccccc2)c(Sc2nnnn2-c2ccccc2)nc2ccccn12 | -3.7* | 2 | · | 0.04*
CC(=O)C1=C(C)NC(SCC(N)=O)=C(C#N)C1CC(C)C (centres undefined) | -0.34 | 8 | 11 | ·
O=C(O)/C=C/C(=O)Nc1ccc(S(=O)(=O)N2CCCC2)cc1 | · | -1 | 14 | ·
CCc1cc(Cn2nc(-c3ccccc3)cc2C(=O)NCC2CC2)on1 | · | -10 | · | ·
Cc1cccc(CCN2C(N(C)C)=NC[C@@H]2C)c1 | · | 12 | · | ·
CC1CCN(S(=O)(=O)c2cccc(C(=O)N(Cc3ccccc3)c3ccccn3)c2)CC1 | -4* | 10 | 6 | 0.062*
CCCCCc1ccc(OCCOCCn2c[n+](C)c3ccccc32)c(CCCCC)c1 | · | · | -9 | 0.046*
O=C(Nc1ccccc1O)c1cccc(S(=O)(=O)Nc2ccccc2O)c1 | · | 5 | · | ·
Cc1nc2ccccc2c(=O)n1/N=C/c1ccccc1O | -0.036 | -13 | 12 | ·
CC(C)=CCN1CCN(Cc2cn(C(C)C)c3ccccc23)CC1CCO (centres undefined) | · | 5 | · | ·
CC(C)C(=O)N1CCC(c2nc(-c3ccc(S(=O)(=O)N4CCN(C)CC4)cc3)no2)CC1 | 0.044 | -6 | 0 | 0.09
SMILES | ROMK mod | Pf gamet viab | Biofilm kill mix | ROMK retest
CCOc1ccc(NC(=S)N2CCN(c3ccc(N4CCOCC4)nn3)CC2)cc1 | · | -16 | 19 | ·
CCNC(=O)c1ccccc1NC(=O)c1cccc(S(=O)(=O)N2CCOCC2)c1 | 1.1 | -3 | 14 | ·
C=CCn1c(COc2ccc(Cl)cc2)nnc1SCc1ccc(C#N)cc1 | · | 1 | · | ?
CCS(=O)(=O)c1ccc2c(c1)N(S(C)(=O)=O)CC(C(=O)NN)O2 (centres undefined) | -0.46 | 27 | 2 | ·
COc1cccc(CNC(=O)C2CCN(Cc3cnn(-c4ccccc4)c3-n3cccc3)CC2)c1 | -3.5* | · | · | 0.055*
CC(=O)Nc1ccc(-c2sc(Nc3cccc4ccccc34)n[n+]2-c2ccccc2)cc1 | · | -23 | · | ·
O=C(O)c1ccc(OCc2cn3ccccc3n2)cc1 | · | 33 | -7 | ·
O=C(c1ccc(Cl)cc1)C1CCN(C(=S)Nc2ccccc2)CC1 | · | -21 | · | ·
O=C(Nc1nc2ccccc2s1)c1ccc(OCC2CCCO2)cc1 (centres undefined) | -1 | 6 | 2 | ·
CCCCN(CC)S(=O)(=O)c1ccc(C(=O)N(CCCN(C)C)c2nc3cc(C)cc(C)c3s2)cc1 | -3.8* | 24 | 21 | 0.054*
COc1ccc(O)c(CN2CCN(CCCc3ccccc3)C(CCO)C2)c1 (centres undefined) | · | -4 | · | ·
